Test results as given in ChEMBL document CHEMBL1141911, “Discovery and SAR studies of a novel series of noncovalent cathepsin S inhibitors” (Bioorg Med Chem Lett, 2005).

Tested on: JY
Assay: Inhibitory concentration against Ii degradation in human JY cells (range IC50 = 0.6-0.8 uM)
Assay type: functional, cell-based
In short: (§1)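 Inhibition of invariant chain (Ii) cleavage was measured in human JY cells, an antigen-presenting line. IC50 values are the mean of at least 3 runs.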

For `Cn1c(=O)n(C2CCN(CCCn3nc(-c4ccc(C(F)(F)F)cc4)c4c3CCN(S(C)(=O)=O)C4)CC2)c2cc(Cl)ccc21`, the IC50 was 800 nM.

Tested on: JY
Assay: Inhibitory concentration against Ii degradation in human JY cells
Assay type: functional, cell-based
In short: as §1

`N#Cc1ccccc1N1CCN(CC(Cn2nc(-c3ccc(I)cc3)c3c2CCN(C(N)=O)C3)OC(N)=O)CC1` (stereo unspecified) and `N#Cc1ccccc1N1CCN(CC(O)Cn2nc(-c3ccc(I)cc3)c3c2CCN(C(N)=O)C3)CC1` (stereo unspecified) are within 1.5-fold of each other in IC50: 880 nM for the first, 1300 nM for the second.

With `CC(=O)N1CCc2c(c(-c3ccc(I)cc3)nn2CC(O)CN2CCN(c3ccccc3C#N)CC2)C1` (stereo unspecified) the IC50 was 3900 nM.

Biological target: Cathepsin S (Homo sapiens, UniProt P25774)
Assay: Inhibitory concentration against cathepsin S

Cathepsin S, sequence (P25774 whole entry): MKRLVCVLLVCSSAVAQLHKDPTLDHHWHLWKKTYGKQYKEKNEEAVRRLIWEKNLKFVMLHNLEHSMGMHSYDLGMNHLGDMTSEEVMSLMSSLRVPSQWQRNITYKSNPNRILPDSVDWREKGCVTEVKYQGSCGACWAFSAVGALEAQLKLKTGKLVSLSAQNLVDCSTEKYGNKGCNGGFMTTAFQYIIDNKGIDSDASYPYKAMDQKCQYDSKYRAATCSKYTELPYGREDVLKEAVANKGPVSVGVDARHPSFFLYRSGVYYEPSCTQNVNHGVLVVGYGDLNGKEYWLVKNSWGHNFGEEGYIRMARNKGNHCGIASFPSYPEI

`CC(=O)N1CCc2c(c(-c3ccc(C(F)(F)F)cc3)nn2CC(O)CN2CCC(n3c(=O)n(C)c4ccccc43)CC2)C1` (stereo unspecified) and `CC(=O)N1CCc2c(c(-c3ccc(C(F)(F)F)cc3)nn2CC(O)CN2CCC(n3c(=O)[nH]c4ccccc43)CC2)C1` (stereo unspecified) are within 1.5-fold of each other in IC50: 110 nM for the first, 100 nM for the second.

First: CCCCn1c(=O)n(C2CCN(CC(O)Cn3nc(-c4ccc(Cl)c(C)c4)c4c3CCN(C(C)=O)C4)CC2)c2ccccc21 (stereo unspecified)
Second: CCn1c(=O)n(C2CCN(CC(O)Cn3nc(-c4ccc(Cl)c(C)c4)c4c3CCN(C(C)=O)C4)CC2)c2ccccc21 (stereo unspecified)
The IC50 of the first is 2.2-fold lower: 140 nM for the first, 310 nM for the second.

`CC(=O)N1CCc2c(c(-c3ccc(C(F)(F)F)cc3)nn2C[C@@H](O)CN2CCC(n3c(O)nc4ccc(Cl)cc43)CC2)C1` and `CC(=O)N1CCc2c(c(-c3ccc(C(F)(F)F)cc3)nn2C[C@H](O)CN2CCC(n3c(O)nc4ccc(Cl)cc43)CC2)C1` are within 1.5-fold of each other in IC50: 200 nM for the first, 180 nM for the second.

First: CC(=O)N1CCc2c(c(-c3ccc(Cl)c(C)c3)nn2CC(O)CN2CCC(n3c(=O)[nH]c4ccccc43)CC2)C1 (stereo unspecified)
Second: CC(=O)N1CCc2c(c(-c3ccc(Cl)c(C)c3)nn2C[C@H](O)CN2CCC(n3c(=O)[nH]c4ccc(Cl)cc43)CC2)C1
The IC50 of the first is 2.7-fold lower: 130 nM for the first, 350 nM for the second.

Compared with `Cn1c(=O)n(C2CCN(CCCn3nc(-c4ccc(Cl)c(Cl)c4)c4c3CCN(S(C)(=O)=O)C4)CC2)c2ccccc21`, `Cn1c(=O)n(C2CCN(CCCn3nc(-c4ccc(Cl)c(Cl)c4)c4c3CCN(S(C)(=O)=O)C4)CC2)c2cc(Cl)ccc21` is 3-fold higher in IC50: 50 nM for the first, 150 nM for the second.

Compared with `CC(=O)N1CCc2c(c(-c3ccc(Cl)cc3)nn2CC(O)CN2CCN(C(c3ccc(F)cc3)c3ccc(F)cc3)CC2)C1` (stereo unspecified), `CC(=O)N1CCc2c(c(-c3ccc(Cl)cc3)nn2CC(O)CN2CCC(n3c(=O)[nH]c4ccccc43)CC2)C1` (stereo unspecified) is 2.2-fold lower in IC50: 1000 nM for the first, 460 nM for the second. The second is the more potent here.

`CS(=O)(=O)N1CCc2c(c(-c3ccc(Br)cc3)nn2CC(O)CN2CCC(n3c(=O)[nH]c4ccc(Cl)cc43)CC2)C1` (stereo unspecified) and `CS(=O)(=O)N1CCc2c(c(-c3ccc(C(F)(F)F)cc3)nn2CC(O)CN2CCC(n3c(=O)[nH]c4ccc(Cl)cc43)CC2)C1` (stereo unspecified) are within 1.5-fold of each other in IC50: 50 nM for the first, 60 nM for the second.

`CS(=O)(=O)N1CCc2c(c(-c3ccc(Br)cc3)nn2CCCN2CCC(n3c(=O)[nH]c4ccccc43)CC2)C1` and `CS(=O)(=O)N1CCc2c(c(-c3ccc(C(F)(F)F)cc3)nn2CCCN2CCC(n3c(=O)[nH]c4ccccc43)CC2)C1` are the same in IC50: 50 nM for the first, 50 nM for the second.

First: COc1ccc2c(c1)[nH]c(=O)n2C1CCN(CC(O)Cn2nc(-c3ccc(Br)cc3)c3c2CCN(C(C)=O)C3)CC1 (stereo unspecified)
Second: CC(=O)N1CCc2c(c(-c3ccc(Br)cc3)nn2CC(O)CN2CCC(n3c(=O)[nH]c4ccccc43)CC2)C1 (stereo unspecified)
The IC50 of the first is 1.8-fold higher: 140 nM for the first, 80 nM for the second.

First: CC(=O)N1CCc2c(c(-c3ccc(Cl)c(C)c3)nn2CC(O)CN2CCC(n3c(=O)n(C(C)C)c4ccccc43)CC2)C1 (stereo unspecified)
Second: CC(=O)N1CCc2c(c(-c3ccc(Cl)c(C)c3)nn2CC(O)CN2CCC(n3c(=O)n(C)c4ccccc43)CC2)C1 (stereo unspecified)
The IC50 of the first is 5-fold lower: 100 nM for the first, 500 nM for the second. The first is the more potent here.

`Cn1c(=O)n(C2CCN(CCCn3nc(-c4ccc(Br)cc4)c4c3CCN(S(C)(=O)=O)C4)CC2)c2ccccc21` and `Cn1c(=O)n(C2CCN(CCCn3nc(-c4ccc(C(F)(F)F)cc4)c4c3CCN(S(C)(=O)=O)C4)CC2)c2cc(Cl)ccc21` are within 1.5-fold of each other in IC50: 140 nM for the first, 100 nM for the second.

`CC(=O)N1CCc2c(c(-c3ccc(Br)cc3)nn2CC(O)CN2CCC(n3c(=O)[nH]c4cc(Cl)c(Cl)cc43)CC2)C1` (stereo unspecified) and `CC(=O)N1CCc2c(c(-c3ccc(Cl)c(C)c3)nn2CC(O)CN2CCC(n3c(=O)[nH]c4cc(C)ccc43)CC2)C1` (stereo unspecified) are within 1.5-fold of each other in IC50: 110 nM for the first, 100 nM for the second.

`CS(=O)(=O)N1CCc2c(c(-c3ccc(C(F)(F)F)cc3)nn2CC(O)CN2CCC(n3c(=O)[nH]c4ccccc43)CC2)C1` (stereo unspecified) and `Cc1cc(-c2nn(CC(O)CN3CCC(n4c(=O)[nH]c5ccccc54)CC3)c3c2CN(S(C)(=O)=O)CC3)ccc1Cl` (stereo unspecified) are within 1.5-fold of each other in IC50: 50 nM for the first, 60 nM for the second.

Going from `CC(=O)N1CCc2c(c(-c3ccc(I)cc3)nn2CC(O)CN2CCC(n3c(=O)[nH]c4ccc(F)cc43)CC2)C1` (stereo unspecified) to `CC(=O)N1CCc2c(c(-c3ccc(I)cc3)nn2CC(O)CN2CCC(n3c(=O)[nH]c4ccccc43)CC2)C1` (stereo unspecified), the IC50 falls from 230 nM to 120 nM (1.9-fold). The second is the more potent here.

Compared with `CC(=O)N1CCc2c(c(-c3ccc(Br)cc3)nn2CC(O)CN2CCC(n3c(=O)[nH]c4cccc(C)c43)CC2)C1` (stereo unspecified), `Cn1c(=O)n(C2CCN(CC(O)Cn3nc(-c4ccc(C(F)(F)F)cc4)c4c3CCN(S(C)(=O)=O)C4)CC2)c2cc(Cl)ccc21` (stereo unspecified) is 2.6-fold lower in IC50: 210 nM for the first, 80 nM for the second. The second is the more potent here.

Biological target: not listed separately
Assay: Binding affinity against alpha-1A adrenergic receptor

Going from `N#Cc1ccccc1N1CCN(CC(Cn2nc(-c3ccc(I)cc3)c3c2CCN(C(N)=O)C3)OC(N)=O)CC1` (stereo unspecified) to `N#Cc1ccccc1N1CCN(CC(O)Cn2nc(-c3ccc(I)cc3)c3c2CCN(C(N)=O)C3)CC1` (stereo unspecified), the Ki rises from 12 nM to 36 nM (3-fold).
